Marks after values point to notes of the source that are not given here.
Assays:
[1] = Phase I pharmacokinetics in plasma and CSF, multiple dosing over 14 days; type: in vivo, human; settings: for AUC0–14: after first dose, geometric mean (% gCV); for Tmax / Cmax: male, human, po
How it was run: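 Healthy males received 5–50 mg orally once daily for 14 days. CSF was collected hourly via lumbar catheter for 14 h after dose 1 and by puncture before the last dose. Plasma was sampled hourly on days 1 and 14, every 24 h on days 2–4 and every 48 h on days 6–12. Drug was measured by validated HPLC-MS/MS with noncompartmental analysis. Steady state was judged from trough plasma concentrations (days 2–14) using pairwise 95% CIs.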

[2] = test system: glycine levels in the rat cerebrospinal fluid (CSF); assay: Glycine in rat CSF after single oral dose; type: in vivo; settings: 90 min
How it was run: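 Male Wistar rats were acclimatised 1 h in the test room, then dosed orally once with vehicle (0.5% Natrosol, 0.01% Tween-80) or 0.2, 0.6 or 2 mg/kg (n = 8 each). After 90 min, CSF was drawn by cisterna magna puncture under anaesthesia and frozen at −70°C. Glycine was quantified by LC-MS/MS. Data are mean ± SEM, compared with vehicle by one-way ANOVA with Dunnett's test.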

[3] = Compound levels in rat plasma and CSF; type: in vivo; settings: plasma, po
How it was run: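 Adult male Wistar rats (200–220 g) were given a single oral dose of 0.2, 0.6 or 2 mg/kg in 0.5% Natrosol with 0.01% Tween-80 (n = 8 per group). At 90 min, under s.c. inactin/ketavet anaesthesia, blood and cisterna magna CSF were taken. Plasma was stored at −20°C and CSF at −70°C. Drug was measured by HPLC-MS/MS, and CSF/plasma ratio was derived.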

[4] = previously observed; cited from earlier work
human GlyT2 = biological target: T1, human GlyT2 (Homo sapiens, UniProt Q9Y345); assay: Inhibition of [3H]-glycine uptake in HEK cells overexpressing human GlyT2; type: cell-based
T1 sequence (Q9Y345 1-797): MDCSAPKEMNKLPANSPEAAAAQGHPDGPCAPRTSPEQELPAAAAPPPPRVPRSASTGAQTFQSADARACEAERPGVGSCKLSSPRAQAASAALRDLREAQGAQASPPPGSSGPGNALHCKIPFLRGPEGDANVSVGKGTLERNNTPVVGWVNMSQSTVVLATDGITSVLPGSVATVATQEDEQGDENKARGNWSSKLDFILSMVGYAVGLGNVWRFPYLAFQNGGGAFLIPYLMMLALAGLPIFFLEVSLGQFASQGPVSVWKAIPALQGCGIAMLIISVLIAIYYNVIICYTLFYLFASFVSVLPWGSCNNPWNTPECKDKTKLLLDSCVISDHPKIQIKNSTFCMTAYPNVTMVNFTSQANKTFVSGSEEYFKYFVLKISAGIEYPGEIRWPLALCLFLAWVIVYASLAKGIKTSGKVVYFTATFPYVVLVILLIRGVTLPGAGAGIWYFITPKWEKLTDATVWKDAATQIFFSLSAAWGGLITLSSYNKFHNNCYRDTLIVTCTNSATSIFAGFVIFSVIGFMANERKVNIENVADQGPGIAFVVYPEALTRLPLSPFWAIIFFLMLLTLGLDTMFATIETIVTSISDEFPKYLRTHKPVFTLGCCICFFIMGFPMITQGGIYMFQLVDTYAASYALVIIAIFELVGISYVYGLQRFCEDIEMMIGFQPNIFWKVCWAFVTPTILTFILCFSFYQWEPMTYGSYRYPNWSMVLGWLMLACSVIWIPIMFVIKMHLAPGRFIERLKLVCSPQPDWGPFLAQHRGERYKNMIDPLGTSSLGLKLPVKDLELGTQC
How it was run: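 HEK cells overexpressing human GlyT2 were grown on scintillating microplates and incubated 20 min with inhibitor at 0.9–3000 nM in HBSS containing 5 mM alanine. Uptake was started with 250 nM [3H]glycine (0.0125 mCi/mL), and counting ran immediately over 57 min. IC50 came from a four-parameter log(inhibitor)-response fit.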

C[C@@H](Oc1ccc(S(C)(=O)=O)cc1C(=O)N1C[C@@H]2C[C@]2(c2cc(C(F)(F)F)on2)C1)C(F)(F)F [BI 425809]
AUC0–14 ([1]; CSF, 5 mg oral, n = 6): 0.0299 µM·h | AUC0–14 ([1]; CSF, 10 mg oral, n = 6): 0.0598 µM·h | AUC0–14 ([1]; CSF, 25 mg oral, n = 6): 124.0 (27.2) ^e nM | AUC0–14 ([1]; CSF, 50 mg oral, n = 5): 0.26 µM·h | Steady state achieved by ([1]; healthy volunteers, once daily dosing, trough plasma concentrations): ≤ 6 days | Tmax ([1]; CSF): 5 to 8 h | Cmax ([1]; CSF, 5 mg): 2.9 nM | Tmax ([1]; CSF, 5 mg): 8 h | Cmax ([1]; CSF, 10 mg): 5.6 nM | Tmax ([1]; CSF, 10 mg): 5.5 h | Cmax ([1]; CSF, 25 mg): 12.2 nM | Tmax ([1]; CSF, 25 mg): 6.1 h | Cmax ([1]; CSF, 50 mg): 25 nM | Tmax ([1]; CSF, 50 mg): 8.1 h | Tmax ([1]; plasma): 3 to 5 h | Cmax ([1]; plasma, 5 mg): 42.3 nM | Tmax ([1]; plasma, 5 mg): 5 h | Cmax ([1]; plasma, 10 mg): 85.6 nM | Tmax ([1]; plasma, 10 mg): 4.5 h | Cmax ([1]; plasma, 25 mg): 176 nM | Tmax ([1]; plasma, 25 mg): 3 h | Cmax ([1]; plasma, 50 mg): 328 nM | Tmax ([1]; plasma, 50 mg): 5 h | AUC0–14 ([1]; plasma, 5 mg oral, n = 6): 0.421 µM·h | AUC0–14 ([1]; plasma, 10 mg oral, n = 6): 0.829 µM·h | AUC0–14 ([1]; plasma, 25 mg oral, n = 7): 1,840 (24.2) ^d nM | AUC0–14 ([1]; plasma, 50 mg oral, n = 5): 3.3 µM·h | Increase of glycine CSF levels relative to vehicle ([2]; 0.2 mg/kg single oral dose, not significant): 30% | Increase of glycine CSF levels relative to vehicle ([2]; 0.6 mg/kg single oral dose, P < 0.05): 61% | Increase of glycine CSF levels relative to vehicle ([2]; 2 mg/kg single oral dose, P < 0.01): 78% | concentration at 90 min ([3]; 0.2 mg/kg): 79 nM | concentration at 90 min ([3]; 0.6 mg/kg): 217 nM | concentration at 90 min ([3]; 2 mg/kg): 723 nM | Attainment of steady state after administration [4]: ≤ 8 days | Half-life [4]: ~ 40 hours | IC50 (human GlyT2): > 10 µM

Source: article PMC6226115 (Clinical and Translational Science, 2018)
